{"source": "ChEMBL document CHEMBL4699542", "about": "“Design and synthesis of novel methoxypyridine-derived gamma-secretase modulators” (Bioorg Med Chem, 2020)", "key": {"[1]": {"assay": "(§1) In vivo modulation of gamma secretase transgenic Tg2576 mouse overexpressing human APP harboring K595N/M596L Swedish double mutant assessed as reduction in plasma amyloid beta42 level at 50 mg/kg, po administered via gavage for 14 consecutive days and measured after 4 hrs post last dose on day 14 by meso scale discovery relative to control", "format": "functional", "set-up": "scale not given: the % may be the effect or the level left", "conditions": "time 14 day", "outline": "(§2)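 Female Tg2576 mice, 5–6 months old (n=12/dose), gavaged daily for 14 days with 50 mg/kg or vehicle (5% NMP/95% PEG300). Plasma and brain taken 4 h after the last dose. Aβ38/40/42 quantified by Meso Scale multiplex assay, with % reduction versus vehicle. Mean ± SEM, ANOVA.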"}, "[2]": {"test_system": "Mus musculus", "assay": "In vivo modulation of gamma secretase in po dosed transgenic J20 mouse overexpressing human APP assessed as reduction in plasma amyloid beta40 level administered via gavage for 3 consecutive days and measured after 4 hrs post last dose on day 3 by meso scale discovery", "format": "functional, organism-based", "conditions": "dose mg/kg 25-100, time 3.0 day", "outline": "(§3)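 Female J20 mice, 5–6 months old (n=5/dose), dosed orally at 25, 50 or 100 mg/kg or with vehicle (5% NMP/95% PEG300) for 3 consecutive days. Plasma was taken 4 h after the final dose. Aβ38/40/42 measured by Meso Scale multiplex immunoassay, with % reduction relative to vehicle. Mean ± SEM, ANOVA.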"}, "[3]": {"assay": "as §1, with “beta40” for “beta42”", "format": "functional", "set-up": "scale not given: the % may be the effect or the level left", "conditions": "time 14 day", "outline": "as §2"}, "[4]": {"assay": "AUClast in CD-1 mouse at 1 mg/kg, iv administered as single dose measured up to 24 hrs", "format": "ADME, organism-based", "set-up": "route intravenous, dose 1 mg/kg, time <=24", "conditions": "in vivo", "outline": "(§4)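 Male CD-1 mice, 6–8 weeks old, single dose by tail vein (1 mg/kg, 3% NMP/45% PEG300/12% ethanol/40% water) or oral gavage (5 mg/kg, 5% NMP/95% PEG300). Retro-orbital plasma sampled 0.083 (iv only) to 24 h, n=3/timepoint, and analysed by HPLC/MS/MS. Non-compartmental analysis. Half-life taken from the terminal phase using ≥3 non-zero points after Tmax.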"}, "[5]": {"assay": "as §1, with “beta38” for “beta42”", "format": "functional", "set-up": "scale not given: the % may be the effect or the level left", "conditions": "time 14 day", "outline": "as §2"}, "[6]": {"assay": "Drug level in brain of transgenic Tg2576 mouse overexpressing human APP harboring K595N/M596L Swedish double mutant at 50 mg/kg, po administered via gavage for 14 consecutive days and measured after 4 hrs post last dose on day 14 by HPLC-MS/MS analysis", "format": "ADME, organism-based", "conditions": "time 14 day, read-out: Ct", "outline": "(§5)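 Female Tg2576 mice, 5–6 months old, gavaged with 50 mg/kg daily for 14 days (vehicle 5% NMP/95% PEG300), n=12/dose. Plasma and brain collected 4 h after the last dose and analysed by LC-MS/MS. LLOQ was 1 ng/mL in plasma and 5 ng/g in brain.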"}, "[7]": {"assay": "Drug level in plasma of transgenic Tg2576 mouse overexpressing human APP harboring K595N/M596L Swedish double mutant at 50 mg/kg, po administered via gavage for 14 consecutive days and measured after 4 hrs post last dose on day 14 by HPLC-MS/MS analysis", "format": "ADME, organism-based", "conditions": "time 14 day", "outline": "as §5"}, "[8]": {"assay": "Cmax in CD-1 mouse at 5 mg/kg, po administered as single dose measured up to 24 hrs", "format": "ADME, organism-based", "set-up": "route oral, dose 5 mg/kg, time <=24", "conditions": "in vivo", "outline": "as §4"}, "[9]": {"assay": "as §1, with “brain” for “plasma”, “beta38” for “beta42”", "format": "functional", "set-up": "scale not given: the % may be the effect or the level left", "conditions": "time 14 day", "outline": "as §2"}, "[10]": {"assay": "Half life in CD-1 mouse at 1 mg/kg, iv administered as single dose measured up to 24 hrs", "format": "ADME, organism-based", "conditions": "CD-1, mouse, in vivo", "outline": "as §4"}, "[11]": {"assay": "as §1, with “brain” for “plasma”, “beta40” for “beta42”", "format": "functional", "set-up": "scale not given: the % may be the effect or the level left", "conditions": "time 14 day", "outline": "as §2"}, "[12]": {"assay": "In vivo modulation of gamma secretase in transgenic J20 mouse overexpressing human APP assessed as reduction in plasma amyloid beta40 level at 100 mg/kg, po administered via gavage for 3 consecutive days and measured after 4 hrs post last dose on day 3 by meso scale discovery relative to control", "format": "functional", "set-up": "scale not given: the % may be the effect or the level left", "conditions": "time 3 day", "outline": "as §3"}, "[13]": {"test_system": "Mus musculus", "assay": "In vivo modulation of gamma secretase in po dosed transgenic J20 mouse overexpressing human APP assessed as reduction in plasma amyloid beta42 level administered via gavage for 3 consecutive days and measured after 4 hrs post last dose on day 3 by meso scale discovery", "format": "functional, organism-based", "conditions": "dose mg/kg 25-100, time 3.0 day", "outline": "as §3"}, "[14]": {"assay": "Oral bioavailability in CD-1 mouse at 5 mg/kg administered as single dose measured up to 24 hrs", "format": "ADME, organism-based", "conditions": "in vivo", "outline": "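CD-1 mouse PK after single iv (1 mg/kg) and oral gavage (5 mg/kg) dosing, with plasma sampled to 24 h (n=3/timepoint) and measured by HPLC/MS/MS. F(%) = (AUC0-inf po × Dose iv)/(AUC0-inf iv × Dose po) × 100.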"}, "[15]": {"biological_target": "Cytochrome P450 2D6 (Homo sapiens, UniProt P10635)", "sequence (P10635 whole entry, canonical isoform)": "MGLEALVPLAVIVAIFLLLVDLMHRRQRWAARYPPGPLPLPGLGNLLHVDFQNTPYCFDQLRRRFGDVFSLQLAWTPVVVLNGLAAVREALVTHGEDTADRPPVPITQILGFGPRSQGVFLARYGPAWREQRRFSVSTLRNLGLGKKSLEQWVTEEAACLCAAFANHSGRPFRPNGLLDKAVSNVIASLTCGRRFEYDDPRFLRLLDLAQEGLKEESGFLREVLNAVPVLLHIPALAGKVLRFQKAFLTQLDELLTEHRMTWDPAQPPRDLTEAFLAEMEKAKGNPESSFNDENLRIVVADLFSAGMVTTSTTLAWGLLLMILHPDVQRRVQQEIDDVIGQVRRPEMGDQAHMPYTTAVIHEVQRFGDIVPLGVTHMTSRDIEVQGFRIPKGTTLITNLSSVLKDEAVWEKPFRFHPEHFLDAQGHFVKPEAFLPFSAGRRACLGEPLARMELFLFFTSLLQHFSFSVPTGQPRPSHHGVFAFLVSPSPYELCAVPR", "assay": "Inhibition of recombinant CYP2D6 (unknown origin) by fluorescence-based assay", "format": "ADME", "outline": "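Recombinant CYP isoforms (five tested) screened for inhibition in fluorescence-based assays; IC50 in μM.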"}, "[16]": {"assay": "as §1, with “brain” for “plasma”", "format": "functional", "set-up": "scale not given: the % may be the effect or the level left", "conditions": "time 14 day", "outline": "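Female Tg2576 mice, 5–6 months old (n=12/dose), dosed daily by oral gavage for 14 days with vehicle (5% NMP/95% PEG300) or 50 mg/kg test article. Killed 4 h post final dose; brain and plasma Aβ38/40/42 measured by Meso Scale multiplex (SECTOR Imager 6000). Percent reduction versus vehicle; mean ± SEM, ANOVA.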"}, "[17]": {"assay": "AUClast in CD-1 mouse at 5 mg/kg, po administered as single dose measured up to 24 hrs", "format": "ADME, organism-based", "set-up": "route oral, dose 5 mg/kg, time <=24", "conditions": "in vivo", "outline": "as §4"}, "[18]": {"assay": "Drug level in plasma of transgenic J20 mouse overexpressing human APP at 100 mg/kg, po administered via gavage for 3 consecutive days and measured after 4 hrs post last dose on day 3 by HPLC-MS/MS analysis", "format": "ADME, organism-based", "conditions": "time 3 day", "outline": "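Female J20 mice, 5–6 months old, given 25, 50 or 100 mg/kg orally (5% NMP/95% PEG300) daily for 3 days, n=5/dose. Plasma and brain taken 4 h after the final dose and analysed by LC-MS/MS. LLOQ was 1 ng/mL in plasma and 5 ng/g in brain.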"}, "[19]": {"assay": "Drug metabolism in CD-1 mouse liver", "format": "ADME, tissue-based", "conditions": "read-out: Drug metabolism", "outline": "(§6)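 Test compound at 1 μM incubated 30 min with human, rat or mouse liver microsomes (1 mg/mL); parent remaining expressed as %.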"}, "[20]": {"assay": "Efflux ratio of apparent permeability from basolateral to apical membrane over apical to basolateral membrane in MDCK-MDR1 cells", "format": "ADME, cell-based, Canis lupus familiaris", "conditions": "dog", "outline": "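Calculated as B-A/A-B apparent permeability ratio across MDR1-MDCK cell monolayers; A-B permeability expressed as ×10⁻⁶ cm/s.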"}, "[21]": {"assay": "Metabolic stability in mouse liver microsomes assessed as parent compound remaining at 1 uM incubated for 30 mins", "format": "ADME, Microsome", "conditions": "0.5 h", "outline": "as §6"}, "[22]": {"biological_target": "Cytochrome P450 3A4 (Homo sapiens, UniProt P08684)", "sequence (P08684 whole entry)": "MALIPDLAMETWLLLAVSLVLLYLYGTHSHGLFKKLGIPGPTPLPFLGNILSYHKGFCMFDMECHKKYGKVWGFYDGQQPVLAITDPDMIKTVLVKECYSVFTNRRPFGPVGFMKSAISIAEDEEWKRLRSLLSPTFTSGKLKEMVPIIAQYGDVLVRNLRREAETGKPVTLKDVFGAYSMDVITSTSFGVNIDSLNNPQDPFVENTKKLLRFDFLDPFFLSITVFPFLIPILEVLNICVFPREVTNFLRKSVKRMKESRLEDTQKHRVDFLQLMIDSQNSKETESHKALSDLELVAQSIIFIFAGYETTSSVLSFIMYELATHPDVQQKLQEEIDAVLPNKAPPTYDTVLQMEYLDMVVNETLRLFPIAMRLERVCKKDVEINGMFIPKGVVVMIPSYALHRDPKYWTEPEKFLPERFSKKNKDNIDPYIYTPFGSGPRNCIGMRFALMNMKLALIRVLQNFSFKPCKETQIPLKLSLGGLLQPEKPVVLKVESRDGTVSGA", "assay": "Inhibition of recombinant CYP3A4 (unknown origin) by fluorescence-based assay", "format": "ADME"}, "[23]": {"biological_target": "Voltage-gated inwardly rectifying potassium channel KCNH2 (Homo sapiens, UniProt Q12809)", "sequence (Q12809 whole entry)": "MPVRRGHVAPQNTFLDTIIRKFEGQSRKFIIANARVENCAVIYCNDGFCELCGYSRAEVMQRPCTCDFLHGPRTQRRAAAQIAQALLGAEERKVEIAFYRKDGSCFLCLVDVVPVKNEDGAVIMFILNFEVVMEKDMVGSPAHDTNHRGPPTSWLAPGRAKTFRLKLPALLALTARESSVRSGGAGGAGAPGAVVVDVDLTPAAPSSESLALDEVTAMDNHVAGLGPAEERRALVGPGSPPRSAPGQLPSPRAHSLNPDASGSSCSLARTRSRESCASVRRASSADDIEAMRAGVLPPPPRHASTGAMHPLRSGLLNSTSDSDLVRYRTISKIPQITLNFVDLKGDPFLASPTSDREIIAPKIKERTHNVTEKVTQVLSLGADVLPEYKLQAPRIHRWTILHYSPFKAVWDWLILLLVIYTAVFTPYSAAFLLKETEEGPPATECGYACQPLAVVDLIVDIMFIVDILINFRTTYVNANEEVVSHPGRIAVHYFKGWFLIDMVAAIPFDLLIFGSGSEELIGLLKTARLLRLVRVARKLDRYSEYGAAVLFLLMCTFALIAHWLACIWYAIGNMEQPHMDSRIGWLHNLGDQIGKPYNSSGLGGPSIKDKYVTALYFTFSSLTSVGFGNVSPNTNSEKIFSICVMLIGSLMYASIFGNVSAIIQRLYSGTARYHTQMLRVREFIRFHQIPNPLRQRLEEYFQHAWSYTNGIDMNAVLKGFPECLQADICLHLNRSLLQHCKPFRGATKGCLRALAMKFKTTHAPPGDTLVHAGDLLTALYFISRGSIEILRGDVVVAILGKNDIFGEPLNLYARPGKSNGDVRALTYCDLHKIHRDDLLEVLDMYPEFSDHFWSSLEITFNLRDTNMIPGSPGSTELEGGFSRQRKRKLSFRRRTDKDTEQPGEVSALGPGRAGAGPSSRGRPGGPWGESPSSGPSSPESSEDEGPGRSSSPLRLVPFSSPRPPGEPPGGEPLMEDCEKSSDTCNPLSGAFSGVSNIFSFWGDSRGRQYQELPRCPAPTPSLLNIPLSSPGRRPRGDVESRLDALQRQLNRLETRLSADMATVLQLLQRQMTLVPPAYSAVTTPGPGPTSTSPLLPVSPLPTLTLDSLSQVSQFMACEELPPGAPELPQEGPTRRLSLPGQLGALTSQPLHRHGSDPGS", "assay": "Inhibition of human ERG expressed in HEK293 cells by patch clamp assay", "format": "cell-based"}}, "data": [{"compound": "CCn1nc2c(c1Nc1nc(-c3ccc(-n4cnc(C)c4)c(OC)n3)cs1)CCC2", "values": [{"measurement": "Activity", "setting": "[1]", "value": 52, "unit": "%"}, {"measurement": "Activity", "setting": "[2]", "value": "Dose-dependent effect"}, {"measurement": "Activity", "setting": "[3]", "value": 24, "unit": "%"}, {"measurement": "AUClast", "setting": "[4]", "value": 0.376, "unit": "µg·h/mL"}, {"measurement": "Activity", "setting": "[5]", "value": 111, "unit": "%"}, {"measurement": "concentration at 336 h", "setting": "[6]", "value": 425, "unit": "ng/g"}, {"measurement": "concentration at 336 h", "setting": "[7]", "value": 1.13, "unit": "µg/mL"}, {"measurement": "Cmax", "setting": "[8]", "value": 0.377, "unit": "µg/mL"}, {"measurement": "Activity", "setting": "[9]", "value": 0, "unit": "%"}, {"measurement": "half-life", "setting": "[10]", "value": 42, "unit": "min"}, {"measurement": "Activity", "setting": "[11]", "value": 1, "unit": "%"}, {"measurement": "Activity", "setting": "[12]", "value": 68, "unit": "%"}, {"measurement": "Activity", "setting": "[13]", "value": "Dose-dependent effect"}, {"measurement": "F", "setting": "[14]", "value": 66, "unit": "%"}, {"measurement": "IC50", "setting": "[15]", "value": "> 100", "unit": "µM"}, {"measurement": "Activity", "setting": "[16]", "value": 23, "unit": "%"}, {"measurement": "AUClast", "setting": "[17]", "value": 1.205, "unit": "µg·h/mL"}, {"measurement": "concentration at 72 h", "setting": "[18]", "value": 0.726, "unit": "µg/mL"}]}, {"compound": "COc1nc(-c2csc(Nc3c4c(nn3CCF)CCCC4)n2)ccc1-n1cnc(C)c1", "values": [{"measurement": "metabolised", "setting": "[19]", "value": 60, "unit": "%"}, {"measurement": "Ratio", "setting": "[20]", "value": 1.9}, {"measurement": "Cmax", "setting": "[8]", "value": 0.167, "unit": "µg/mL"}, {"measurement": "Stabilty", "setting": "[21]", "value": 100, "unit": "%"}, {"measurement": "Activity", "setting": "[12]", "value": 46, "unit": "%"}, {"measurement": "IC50", "setting": "[15]", "value": "> 100", "unit": "µM"}, {"measurement": "IC50", "setting": "[22]", "value": 1, "unit": "µM"}, {"measurement": "IC50", "setting": "[23]", "value": 11.4, "unit": "µM"}, {"measurement": "concentration at 72 h", "setting": "[18]", "value": 0.183, "unit": "µg/mL"}]}]}
